Assay results as given in ChEMBL document CHEMBL4602675, “The Marine Natural Product Manzamine A Inhibits Cervical Cancer by Targeting the SIX1 Protein” (J Nat Prod, 2020).
Activity calls are given as the source filed them. The calls are words filed in the database; no cut-off is given here.

Key:
SiHa [1] = test: Induction of apoptosis in human SiHa cells assessed as early apoptotic cells at 4 uM after 48 hrs by Annexin V-FITC/PI double staining based flow cytometric analysis (reference value: 2.4%); type: functional
[2] = molecular target: T1, Protein E7 (Human papillomavirus 16) (UniProt P03129); test: Inhibition of Human papillomavirus type16 derived E7 in human CaSki cells assessed as decrease in phosphorylation of Rb at 2 to 4 uM after 48 hrs by Western blot analysis; type: cell-based; conditions: Ca-Ski
T1 sequence (whole entry): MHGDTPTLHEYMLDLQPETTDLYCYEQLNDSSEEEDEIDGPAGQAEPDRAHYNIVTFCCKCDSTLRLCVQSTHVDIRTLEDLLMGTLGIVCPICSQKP
Method in brief: (§1)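 Cells were seeded at 1 × 10^6 per 100 mm dish and treated next day with 2 or 4 μM for 48 h. They were trypsinised, PBS-washed and lysed in RIPA with protease inhibitors. Equal protein was run on SDS-PAGE and transferred to PVDF. Primary antibodies were used at 1:500, with BSA 3% for blocking and antibodies for CK2α, Rb and pRb, otherwise 5% milk in TBST. HRP secondary at 1:2000, chemiluminescence detection.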

C-33-A [3] = test: Induction of apoptosis in human C33A cells assessed as late apoptotic cells at 4 uM after 48 hrs by Annexin V-FITC/PI double staining based flow cytometric analysis (reference value: 2.5%); type: functional
Ca-Ski [4] = test: Antiproliferative activity against human CaSki cells assessed as reduction in cell viability after 72 hrs by CellTiter-Glo assay; type: functional, cell-based
Method in brief: (§2)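 ATP-based luminescent viability readout. Cells were grown in DMEM with 10% FBS, 2 mM L-glutamine and penicillin-streptomycin at 37 °C, 5% CO2. 2 × 10^4 cells/well were seeded, then exposed the next day to 0–40 μM for 24, 48 or 72 h. % viability = 100 × treated/control. IC50 was fitted from a sigmoid dose-response curve. Run at least three times in quadruplicate; mean ± SEM.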

C-33-A [5] = test: Antiproliferative activity against human C33A cells assessed as reduction in cell viability after 72 hrs by CellTiter-Glo assay; type: functional, cell-based; method in brief: as §2
HeLa [6] = test: Induction of apoptosis in human HeLa cells assessed as early apoptotic cells at 4 uM after 24 hrs by Annexin V-FITC/PI double staining based flow cytometric analysis (reference value: 6.3%); type: functional
[7] = molecular target: T1, Protein E7 (Human papillomavirus 16); test: Inhibition of Human papillomavirus type16 derived E7 in human SiHa cells assessed as decrease in cyclin-D1 protein expression at 2 to 4 uM after 48 hrs by Western blot analysis; type: cell-based; method in brief: as §1
Ca-Ski [8] = test: Induction of apoptosis in human CaSki cells assessed as late apoptotic cells at 4 uM after 48 hrs by Annexin V-FITC/PI double staining based flow cytometric analysis (reference value: 9.1%); type: functional
HeLa [9] = test: Antiproliferative activity against human HeLa cells assessed as reduction in cell viability after 72 hrs by CellTiter-Glo assay; type: functional, cell-based; method in brief: as §2
HeLa [10] = test: Cell cycle arrest in human HeLa cells assessed as accumulation at G0/G1 phase at 4 uM after 72 hrs by propidium iodide staining based flow cytometric analysis (reference value: 76.4%); type: functional
Method in brief: (§3)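 Cells in DMEM/10% FBS at 37 °C, 5% CO2 were given 4 μM for 24, 48 or 72 h, with DMSO as control. After trypsinization they were fixed in chilled 70% ethanol on ice for 30 min, treated with RNase A (1 mg/mL) for 30 min at room temperature, and stained with PI (20 μg/mL). At least 10 000 events were read by flow cytometry to give sub-G1, G0/G1, S and G2/M fractions; mean ± SEM.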

Ca-Ski [11] = test: Induction of apoptosis in human CaSki cells assessed as apoptotic cells at 4 uM after 48 hrs by Annexin V-FITC/PI double staining based flow cytometric analysis (reference value: […]); type: functional
Ca-Ski [12] = test: Cell cycle arrest in human CaSki cells assessed as decrease in accumulation at S phase at 4 uM incubated up to 72 hrs by propidium iodide staining based flow cytometric analysis; type: functional; method in brief: as §3
Ca-Ski [13] = test: Cell cycle arrest in human CaSki cells assessed as accumulation at G0/G1 phase at 4 uM after 48 hrs by propidium iodide staining based flow cytometric analysis (reference value: 54.1%); type: functional; method in brief: as §3
SiHa [14] = test: Effect on total-Rb in human SiHa cells assessed decrease in Rb protein level at 2 to 4 uM after 48 hrs by Western blot analysis; type: ADME, cell-based; method in brief: as §1
[15] = molecular target: Protein E6 (Human papillomavirus 16) (UniProt P03126); test: Inhibition of Human papillomavirus type16 derived E6 in human SiHa cells assessed as increase in p53 protein expression at 2 to 4 uM after 48 hrs by Western blot analysis; type: cell-based; method in brief: as §1
HeLa [16] = test: Cell cycle arrest in human HeLa cells assessed as accumulation at Sub G1 phase at 4 uM after 72 hrs by propidium iodide staining based flow cytometric analysis (reference value: 3.5%); type: functional; method in brief: as §3
SiHa [17] = test: Cell cycle arrest in human SiHa cells assessed as increase in accumulation at G0/G1 phase at 4 uM incubated for 24 hrs by propidium iodide staining based flow cytometric analysis; type: functional
Method in brief: (§4)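 Cells in DMEM with 10% FBS, 2 mM L-glutamine, pen-strep, 37 °C, 5% CO2; seeded and left overnight, then treated at 4 μM with DMSO as control. Harvested by trypsin at 24, 48 or 72 h, fixed in chilled 70% ethanol 30 min on ice, RNase A (1 mg/mL) 30 min at room temperature, PI (20 μg/mL). Flow cytometry, ≥10 000 events, G0/G1, S, G2/M fractions; mean ± SEM.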

SiHa [18] = test: Induction of apoptosis in human SiHa cells assessed as viable cells at 4 uM after 48 hrs by Annexin V-FITC/PI double staining based flow cytometric analysis (reference value: 93.7%); type: functional; conditions: read-out: Activity
C-33-A [19] = test: Induction of apoptosis in human C33A cells assessed as necrotic cells at 4 uM after 24 hrs by Annexin V-FITC/PI double staining based flow cytometric analysis; type: functional
SiHa [20] = test: Induction of apoptosis in human SiHa cells assessed as apoptotic cells at 4 uM after 48 hrs by Annexin V-FITC/PI double staining based flow cytometric analysis (reference value: 6.4%); type: functional
SiHa [21] = test: Cell cycle arrest in human SiHa cells assessed as accumulation at G2/M phase at 4 uM after 48 hrs by propidium iodide staining based flow cytometric analysis (reference value: 14.7%); type: functional; method in brief: as §4
SiHa [22] = test: Cell cycle arrest in human SiHa cells assessed as accumulation at G0/G1 phase at 4 uM after 24 hrs by propidium iodide staining based flow cytometric analysis (reference value: 69.9%); type: functional; method in brief: as §3
Ca-Ski [23] = test: Induction of apoptosis in human CaSki cells assessed as viable cells at 4 uM after 48 hrs by Annexin V-FITC/PI double staining based flow cytometric analysis (reference value: 81.6%); type: functional; conditions: read-out: Activity
[24] = molecular target: Protein E6 (human papillomavirus 18) (UniProt P06463); test: Inhibition of Human papillomavirus type18 derived E6 in human HeLa cells assessed as increase in p53 protein expression at 2 to 4 uM after 48 hrs by Western blot analysis; type: cell-based; method in brief: as §1
SiHa [25] = test: Induction of apoptosis in human SiHa cells assessed as viable cells at 4 uM after 24 hrs by Annexin V-FITC/PI double staining based flow cytometric analysis (reference value: 90.8%); type: functional; conditions: read-out: Activity

Sequence of Protein E6 (human papillomavirus 18) (P06463 whole entry): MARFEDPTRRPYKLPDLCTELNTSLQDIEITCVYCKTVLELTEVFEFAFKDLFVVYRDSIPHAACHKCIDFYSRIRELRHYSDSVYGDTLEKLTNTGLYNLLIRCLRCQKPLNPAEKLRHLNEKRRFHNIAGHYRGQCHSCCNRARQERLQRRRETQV
Sequence of Protein E6 (Human papillomavirus 16) (P03126 whole entry): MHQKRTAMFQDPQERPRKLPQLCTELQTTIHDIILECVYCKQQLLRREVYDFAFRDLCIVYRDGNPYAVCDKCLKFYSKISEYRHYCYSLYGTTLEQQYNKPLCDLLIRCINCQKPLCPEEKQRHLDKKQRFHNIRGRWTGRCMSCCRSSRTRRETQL

Which Activity (SiHa [1]) does the source give for `O[C@]12C=C(c3nccc4c3[nH]c3ccccc34)[C@@H]3CCN(CCCC/C=C\CC1)C[C@@]31C[C@@H]3/C=C\CCCCN3[C@H]12` [MANZAMINE A] here?
The Activity was 27%.

What about the inhibition [2] of the same molecule?
Its inhibition is “Active”.

What about the Activity (C-33-A [3]) of the same molecule?
Its Activity is 15.7%.

And the IC50 (Ca-Ski [4])?
Its IC50 is 9.4 µM.

And the IC50 (C-33-A [5])?
The IC50 was 1.6 µM.

And the Activity (HeLa [6])?
Its Activity is 10.5%.

And the inhibition [7]?
The inhibition was “Active”.

What about the Activity (Ca-Ski [8]) of the same molecule?
The Activity was 7.8%.

And the IC50 (HeLa [9])?
The IC50 was 5.3 µM.

And the Activity (HeLa [10])?
The Activity was 49.1%.

What about the Activity (Ca-Ski [11]) of the same molecule?
The Activity was 23.2%.

And the Activity (Ca-Ski [12])?
Its Activity is “Active”.

What about the Activity (Ca-Ski [13]) of the same molecule?
Its Activity is 82.4%.

What about the Activity (SiHa [14]) of the same molecule?
Its Activity is “Toxic”.

What about the inhibition [15] of the same molecule?
Its inhibition is “Active”.

What about the Activity (HeLa [16]) of the same molecule?
Its Activity is 24.3%.

And the “fold change (FC)” value (SiHa [17])?
The value was 1.2.

What about the viability at 4 µM (SiHa [18]) of the same molecule?
Its viability at 4 µM is 66.4%.

And the Activity (C-33-A [19])?
The Activity was 6.3%.

What about the Activity (SiHa [20]) of the same molecule?
The Activity was 33.6%.

What about the Activity (SiHa [21]) of the same molecule?
The Activity was 8.2%.

And the Activity (SiHa [22])?
The Activity was 85.3%.

And the viability at 4 µM (Ca-Ski [23])?
Its viability at 4 µM is 76.9%.

And the inhibition [24]?
The inhibition was “Active”.

And the viability at 4 µM (SiHa [25])?
The viability at 4 µM was 82.5%.
